Source: PubChem (several laboratories)
The list is not random: actives were taken first. Their share in the collection is about 4.5%.
UPR CHOP act = activators of apoptotic CHOP UPR arm, primary screen, cell-based, CHO-CHOP luciferase reporter, luminescence, uHTS; UPR activation; percent of tunicamycin response over DMSO baseline; activation, % at 10 µM; actives 0.34% (n = 330,000); AID 449763, 2010;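 active means at 10 µM dose, activation of 40% or more, normalized to positive control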;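 further: 100% = tunicamycin at 10 µg/mL and 0% = DMSO alone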
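Evaluation: % reporter activation, DMSO baseline versus tunicamycin full activation; System: CHO-CHOP luciferase reporter cell line; Input: 500 cells/well; Incubation: 6 h compound treatment, 37 °C; Measured by: Steady-Glo luciferase luminescence; Dosing: one dose, 10 µM in 0.5% DMSO; Buffer or medium: F12 medium, 10% FBS; Benchmarks: positive tunicamycin 10 µg/mL, negative DMSO alone.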
HCV NS3 hel inh = inhibitors of HCV NS3 helicase, primary screen, biochemical, Cy5 molecular beacon fluorescence. NS3 helicase DNA unwinding. inhibition, % at 10.9 µM. actives 0.56% (n = 290,000). AID 1800, 2009;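 active means inhibition above the mean of all tested compounds plus 3 SD, set per campaign, cut at about 35% in these data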;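 further: 0% = DMSO wells and 100% = thioflavine S control wells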
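System: HCV NS3 helicase fragment; control set: DMSO and thioflavine S; technique: Cy5 fluorescence at 0 and 60 min, beacon hairpin quenching; reagent: beacon DNA duplex substrate plus ATP; replicates: singlicate; schedule: 1 h reaction at 25 °C, ATP-initiated; medium: MOPS buffer pH 6.5 with MgCl2, DTT, Tween20, BSA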
UPR XBP1 act = activators of adaptive XBP1 UPR arm, primary screen, cell-based, CHO-XBP1 luciferase reporter, luminescence, uHTS; IRE1-XBP1 UPR activation; percent of tunicamycin response, DMSO as zero; activation, % at 20 µM; actives 0.33% (n = 330,000); AID 463104, 2010;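 active means versus positive control, 20 µM dose yields 30% or more activation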;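 further: 100% = tunicamycin at 10 µg/mL and 0% = DMSO only wells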
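Assay system: CHO-XBP1 luciferase reporter cells; Schedule: 6 h treatment, 37 °C; Detection: glow luminescence from Steady-Glo reagent; Benchmarks: high control tunicamycin 10 µg/mL final, low control DMSO vehicle only.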
M18AAP inhibitor = PfM18AAP inhibitors, malaria aminopeptidase, primary screen, biochemical, QFRET, recombinant enzyme; inhibition, % at 7.35 µM; actives 1.2% (n = 290,000); M18 aspartyl aminopeptidase (Plasmodium falciparum 3D7); H-Glu-NHMec fluorogenic cleavage; AID 1822, 2009;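 active means inhibition above the campaign mean inhibition over all tested compounds plus 3 SD, cut at about 28% in these data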;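 further: 0% = plate median of test compound wells and 100% = 2 mM ZnCl2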
CHOP inhibitor = inhibitors of CHOP promoter induction, primary screen, cell-based, unfolded protein response, luciferase reporter; CHO-K1 CHOP-promoter luciferase, tunicamycin-induced, 15-18 h; AID 2732, 2010; actives 3.8% (n = 220,000); inhibition, % at 10 µM;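 active means compounds that reduced the stress-induced luciferase reporter signal by more than about 70% of percent inhibition, limit read from the data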;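 further: 0% = tunicamycin plus vehicle and 100% = wells without tunicamycin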
p97 inhibitor = inhibitors of human p97 ATPase, primary screen, biochemical | actives 0.42% (n = 220,000) | AID 1481, 2009 | recombinant p97 ATPase, Kinase-Glo ATP luminescence, 3 h | inhibition, % at 8 µM | Transitional endoplasmic reticulum ATPase (Homo sapiens), P55072; in the data active means inhibition above about 15%;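 further: 0% = DMSO vehicle and 100% = wells lacking enzyme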
The depositor's hits bear a star; nt = no result given.

SMILES	UPR CHOP act	HCV NS3 hel inh	UPR XBP1 act	M18AAP inhibitor	CHOP inhibitor	p97 inhibitor
CN1CCN(S(=O)(=O)c2cccc(C(=O)NCc3ccc(Cl)cc3)c2)CC1	1	-11	-2	-3	18	1
Cc1cccc(C)c1OCCCCc1c(C)n[nH]c1C	1	-15	-1	-1	86*	-4
CCOc1ccccc1Nc1nc(-c2sc(NC(=O)c3cccc(Cl)c3)nc2C)cs1	-1	8	3	-6	76*	2
CCCn1c(SCC(=O)Nc2nc3c(s2)CCCC3)nc2c1c(=O)n(C)c(=O)n2C	-2	2	-1	-5	71*	-4
O=C(NCCc1ccc(Cl)cc1)C1CCC(CNc2nc(=S)[nH]c3ccccc23)CC1 (stereo unspecified)	-1	-8	27	1	87*	7
Cc1cccc(OCCCC(=O)O)c1C	0	17	0	7	70*	1
Cc1ccc(S(=O)(=O)NCC(C)NC(=O)CN2CCOCC2)cc1 (stereo unspecified)	3	-3	-2	-12	nt	nt
O=c1[nH]c(-c2ccccc2)c(-c2ccccc2)nc1[N+](=O)[O-]	0	4	0	-2	nt	nt
O=C(Nc1ccccc1N1CCCC1)c1ccccc1Cl	1	-4	-6	10	nt	nt
COc1ccc(/C=N/Nc2ccc(C(F)(F)F)cc2[N+](=O)[O-])cc1O	0	-8	0	7	76*	5
CC(C)c1nc2sc3c(NCc4ccco4)ncnc3c2c2c1COC(C)(C)C2	1	6	8	16	78*	-5
O=C(NCc1n[nH]c(=S)n1-c1ccc(Br)cc1)c1ccc(S(=O)(=O)N2CCOCC2)cc1	0	6	-3	28*	4	2
COc1cc(CN2CCCC(CCC(=O)NCc3ccc(C)o3)C2)cc2c1OCO2 (stereo unspecified)	4	-11	0	8	86*	0
CCCn1c(NCc2cc(C)ccc2O)nc2ccccc21	2	-7	1	30*	20	-1
O=C(COC(=O)c1ccc2ccccc2c1O)Nc1ccccc1	1	nt	2	nt	nt	nt
Cc1cc(C)n(-c2cc(N3CCN(C(=O)c4ccc(C(C)(C)C)cc4)CC3)ccc2[N+](=O)[O-])n1	3	1	0	5	73*	2
CS(=O)(=O)c1ccc(C(=O)OCc2nnc(-c3ccccc3)o2)cc1[N+](=O)[O-]	nt	-1	nt	-7	88*	9
Cc1ccc(C(=O)NCCSc2ccc(Cl)cc2)cc1S(=O)(=O)Nc1ccccc1	-1	-11	-5	-7	79*	4
O=C(CCCc1ccccc1)NCCS(=O)(=O)N1CCN(c2ccccc2F)CC1	4	nt	0	nt	nt	nt
Cc1ccc(O)c(C(=O)c2cnn(C(=O)COc3ccc(Cl)cc3)c2)c1	-1	-1	-3	15	43	1
O=C(Nc1ccc(F)cc1)c1cnc(-c2ccccc2)nc1-c1ccccc1	1	3	5	-1	81*	3
O=C(Nc1ncn[nH]1)c1ccccc1O	1	3	-1	23	21	3
Cc1ccc(C(=O)NNC(=O)c2ccc3ccccc3c2O)cc1	-2	5	-2	28	nt	nt
CCc1ccc(C(C)NC(=O)/C(C#N)=C\c2cn[nH]c2-c2ccccc2)cc1 (stereo unspecified)	-1	-7	-2	5	78*	-1
NS(=O)(=O)c1ccc2nc(NC(=O)c3ccc4c(c3)OCCO4)sc2c1	1	7	-2	0	nt	nt
SMILES	UPR CHOP act	HCV NS3 hel inh	UPR XBP1 act	M18AAP inhibitor	CHOP inhibitor	p97 inhibitor
Cc1ccc(S(=O)(=O)N2CCOCC2)cc1C(=O)Nc1ccc2c(c1)OCCO2	0	nt	-2	nt	nt	nt
CC1=C(C(=O)Nc2ccccc2)C(c2ccc(C)cc2)N=C(Nc2nc3ccccc3o2)N1 (stereo unspecified)	74*	1	16	-3	88*	2
O=C(O)COc1cccc(NC(=O)c2ccccc2)c1	1	-2	0	3	-9	3
Cc1cccc(NC(=O)c2ccc([N+](=O)[O-])s2)c1C	-1	-9	2	-9	-20	4
Cc1cc(Cl)c(S(=O)(=O)N2CCCCCC2)cc1OCC(=O)NC1CCCCC1	2	-1	0	4	92*	-2
CCOC(=O)c1c(N)nn(C(=O)C(C)(C)C)c1-c1ccccc1	1	1	1	-5	94*	1
Cc1ccc(NC(=O)CN2C(=O)NC(C)(C3CC3)C2=O)c([N+](=O)[O-])c1 (stereo unspecified)	1	nt	-2	nt	nt	nt
COC(=O)c1ccc(NC(C(=O)OC)C(C)C)c([N+](=O)[O-])c1 (stereo unspecified)	2	-6	1	5	32	4
CCC(C(=O)OCC(=O)Nc1cc(Cl)cc(Cl)c1)c1ccccc1 (stereo unspecified)	-2	-4	-3	1	92*	-6
COc1ccc(/C=C/C(=O)c2ccccc2)cc1COc1ccc(F)cc1	1	3	1	0	6	-6
Cc1ccc(C2=NN=C(NC(=O)CSc3nnc4c5ccccc5n(C)c4n3)SC2)cc1	1	53*	-1	16	60	-6
O=C(O)c1ccccc1C(=O)N1CCN(Cc2ccc3c(c2)OCO3)CC1	1	4	1	29*	nt	nt
CC(C)(C)c1ccc(C(=O)NNC(=S)NCc2ccco2)cc1	1	-8	-1	-2	-4	1
COCCN(CCOC)C(=O)COC(=O)c1cc([N+](=O)[O-])ccc1Cl	2	-2	1	0	8	4
O=C(NCc1cccnc1)/C(=C\c1ccc(-c2ccc(Cl)c(Cl)c2)o1)S(=O)(=O)c1ccccc1	nt	-22	nt	-3	110*	6
O=C1N/C(=N\N=C\c2cccs2)SC1Cc1ccc(Cl)cc1Cl (stereo unspecified)	1	-2	2	-8	44	-4
Cc1ccc2nc(-c3ccc(NS(=O)(=O)c4ccc(F)cc4)cc3)sc2c1	3	-3	1	2	104*	4
NC(=S)c1ccc[n+]([C@@H]2O[C@@H](COP(=O)([O-])OP(=O)(O)OC[C@H]3O[C@@H](n4cnc5c(N)ncnc54)C(OP(=O)(O)O)[C@H]3O)C(O)C2O)c1 (stereo partly specified)	nt	nt	nt	nt	-6	nt
N#C/C(=C/c1ccc(F)cc1)S(=O)(=O)c1ccccc1	0	18	-3	-9	10	9
CS(=O)(=O)c1ncc(Cl)c(C(=O)Nc2ccc3ccccc3c2)n1	nt	-21	nt	-54	105*	10
